Measurements as given in PMC6172054 (Cancer Science, 2018).
Like-named read-outs stand apart in the source and are kept apart here.

Key:
multiple myeloma [1] = conditions: twice weekly carfilzomib monotherapy 20/27 mg/m^2; cited from earlier work
multiple myeloma [2] = conditions: twice weekly carfilzomib monotherapy 20/45 or 20/56 mg/m^2; cited from earlier work
[3] = Plasma pharmacokinetics of carfilzomib after 30-minute intravenous infusion; type: in vivo, human; conditions: for AUClast / T1/2 (terminal elimination half-life): mean ± SD, SD; for Tmax: median (minimum-maximum)
In short: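 Relapsed/refractory myeloma patients got a 30-min IV infusion of test compound with dexamethasone 40 mg. Plasma was sampled on Days 1 (20 mg/m2) and 15 (70 mg/m2) of Cycle 1: pre-infusion, 5 and 15 min after start, just before end, then 5, 15, 30 min and 1, 2, 4 h post-infusion. Per-patient parameters were summarised as mean ± SD, Tmax as median (min–max).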

[4] = Day 1 of Cycle 1, carfilzomib 20 mg/m^2 iv, N = 6
[5] = Day 15 of Cycle 1, carfilzomib 70 mg/m^2 iv, N = 5

- AUClast [3, 4]: 355 ± 120 ng·h/mL
- T1/2 (terminal elimination half-life) [3, 4]: 41 ± 15.1 min
- Tmax [3, 4]: 0.575 (0.250‐0.617) h
- AUClast [3, 5]: 1250 ± 285 ng·h/mL
- T1/2 (terminal elimination half-life) [3, 5]: 54 ± 4.44 min
- Tmax [3, 5]: 0.467 (0.250‐0.617) h
SMILES: CC(C)C[C@H](NC(=O)[C@H](CCc1ccccc1)NC(=O)CN1CCOCC1)C(=O)N[C@@H](Cc1ccccc1)C(=O)N[C@@H](CC(C)C)C(=O)[C@@]1(C)CO1 [carfilzomib]
- ORR (multiple myeloma [1]): 22.5%
- ORR (multiple myeloma [2]): 57.1%
